RBBP9 inh: human RBBP9 inhibitors, primary screen, biochemical, fluorescence polarization, FP-Rh probe, HTS | inhibition, % at 7.94 µM | Serine hydrolase RBBP9 (Homo sapiens), O75884 | 220,000 compounds, 0.2% hits | AID 1515, 2009 | recombinant RBBP9;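 active = inhibition above the campaign mean of all tested compounds plus 3 SD, cut at about 14% in these data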
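Test system – recombinant human RBBP9 · Input – RBBP9 2.5 µM in dispensing solution, pre-mixing · Medium – Tris buffer pH 8.0, NaCl, Pluronic · Schedule – preincubation 30 min plus labeling 45 min at 25 °C · Measured by – fluorescence polarization · Measure – % inhibition · Controls – DMSO and no-protein wells · Replicates – one well per compound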
WT yeast gro inh: growth inhibition of WT strain, primary screen, mitochondrial fusion inhibitor project, WT and mutant strains, chemical genetic. mitochondrial fusion phenotypic screen. inhibition, % at 10 µM. 190,000 compounds, 2.1% hits. AID 1362, 2008; in the data active = inhibition above about 58%; tested in S. cerevisiae
NCF1 inh: p47phox/p22phox peptide binding inhibitors, primary screen, biochemical, uHTS, NADPH oxidase regulatory subunit; Neutrophil cytosol factor 1 (Homo sapiens), P14598; fluorescence polarization, 2 h; inhibition, % at 24.7 µM; 220,000 compounds, 0.53% hits; AID 1274, 2008;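 active = inhibition above about 30%, limit read from the data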
Target sequence (P14598 whole entry, looked up): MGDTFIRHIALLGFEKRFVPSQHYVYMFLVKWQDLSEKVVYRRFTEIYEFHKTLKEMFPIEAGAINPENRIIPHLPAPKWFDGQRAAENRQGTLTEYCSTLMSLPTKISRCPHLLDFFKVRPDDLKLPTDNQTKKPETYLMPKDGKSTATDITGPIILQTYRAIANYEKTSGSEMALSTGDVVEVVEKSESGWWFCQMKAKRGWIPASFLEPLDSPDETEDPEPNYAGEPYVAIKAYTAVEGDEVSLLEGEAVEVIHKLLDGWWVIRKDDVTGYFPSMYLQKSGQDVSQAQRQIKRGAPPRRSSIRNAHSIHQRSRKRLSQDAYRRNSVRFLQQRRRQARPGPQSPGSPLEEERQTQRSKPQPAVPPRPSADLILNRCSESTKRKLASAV
14-3-3 Bad PPI: inhibitors of 14-3-3 zeta/Bad binding, primary screen, biochemical, TR-FRET, bovine 14-3-3 zeta; 14-3-3 protein zeta/delta (Bos taurus), P63103; TR-FRET 14-3-3zeta/Dy647-pBad peptide displacement, 1 h; inhibition, % at 21.7 µM; 220,000 compounds, 0.71% hits; AID 781, 2007;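 active = inhibition above about 70%, limit read from the data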
Target sequence (P63103 whole entry, looked up): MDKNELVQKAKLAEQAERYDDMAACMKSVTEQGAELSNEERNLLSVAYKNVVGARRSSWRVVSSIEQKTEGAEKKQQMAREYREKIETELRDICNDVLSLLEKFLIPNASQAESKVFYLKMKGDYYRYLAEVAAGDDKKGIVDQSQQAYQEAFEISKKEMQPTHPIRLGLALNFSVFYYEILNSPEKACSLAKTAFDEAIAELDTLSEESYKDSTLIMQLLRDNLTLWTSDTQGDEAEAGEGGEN
Cl transport mod: KCC2 cotransporter modulators, thallium flux, primary screen, cell-based, HEK293 KCC2, FluoZin-2 fluorescence, MLSMR; Solute carrier family 12 member 5 (Homo sapiens), Q9H2X9; KCC2 cells, thallium flux FluoZin-2 fluorescence; B-score of Tl+ flux slope (higher = more flux/activation; lower = inhibition) at 10 µM; 190,000 compounds, 2.2% hits;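 active = thallium flux slope and its plate-corrected score both differing from the plate sample mean at a set confidence after two filtering rounds, in either direction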;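 note: slope of fluorescence scaled to starting intensity during 10 to 20 s after thallium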
ROMK primary: ROMK potassium channel modulators, primary screen, cell-based, thallium flux, MLSMR library; ATP-sensitive inward rectifier potassium channel 1 (Homo sapiens), P48048; Tet-inducible ROMK, thallium flux fluorescence; actives lie on both sides; B-score at 10 µM; 130,000 compounds, 2% hits; AID 1918, 2009;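 active = signal ratio slope over the read window, or its plate-corrected B-score, at least 3 SD from the plate mean, either direction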;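 note: B-score of the F/F0 ratio slope over 7 to 12 s after thallium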
A number is an active result; n = inactive; x = no result given; + = active, no number; [ ] = dose if it differs, or a comment. In the library only some 5.8% were active in any assay of this set; here they are far more common.

SMILES	RBBP9 inh	WT yeast gro inh	NCF1 inh	14-3-3 Bad PPI	Cl transport mod	ROMK primary
COCCCNC(=O)C1CCN(S(=O)(=O)c2c(C)noc2/C=C\c2ccc(OC)cc2)CC1	n	n	n	n	n	x
O=C(COc1ccc(/C=N/NC(=O)c2cc3ccccc3o2)cc1Cl)Nc1ccccc1	n	n	n	79	n	x
CN(CC1CCOCC1)C(=O)CC1C(=O)NCCN1C/C=C/c1ccccc1 (centres undefined)	n	n	n	n	x	n
CCOC(=O)c1c(NC(=O)C2C3C=CC(C3)C2C(=O)O)sc2c1CCC(CC)C2 (centres undefined)	n	n	n	n	-5.8	x
COC(=O)C(Cc1c[nH]c2ccccc12)NC(=O)c1cc(-c2ccc(OC)c(OC)c2)oc1C (centres undefined)	n	n	n	n	n	x
CC(C)c1ccc(-n2cccc2/C=C2/C(=N)N3C=CSC3=NC2=O)cc1	n	87	n	n	22	n
Nc1ccc(O)c2c1C(=O)c1ccccc1C2=O	n	n	54	n	n	n
CCN(CC)C(=O)CSc1nc(N)c2c3c(sc2n1)CC(C)CC3 (centres undefined)	n	n	59	n	x	n
Cc1cc2nc3ccc(=[N+](C)C)cc-3sc2cc1N	n	x	+	n	n	n
CCCCn1c(=S)[nH]c2c(oc3ccc(Cl)cc32)c1=O	n	n	n	n	x	4.8
COc1ccc(C2(CNC(=O)c3cccs3)CCOCC2)cc1	n	n	n	n	n	n
Cn1nc(C(=O)NCCOc2ccccc2)c2ccccc2c1=O	n	n	n	75	n	n
COC(=O)c1ccc(CSc2nnc(NC(=O)C3CC(=O)N(c4ccc5c(c4)OCCO5)C3)s2)cc1 (centres undefined)	n	n	n	n	n	x
Clc1ccc(-c2nnc(-c3ccco3)nc2N2CCCCC2)cc1	n	66	n	n	n	n
COc1cc(C2N=C(c3ccccc3)NO2)cc(Br)c1O (centres undefined)	n	n	+	n	n	n
O=[N+]([O-])c1ccc(/C=N/Nc2nc(N3CCCCC3)nc(N3CCCCC3)n2)cc1	n	n	n	n	n	n
Cn1nc(-c2ccc(Cl)cc2)cc1NC(=O)CCCC(=O)O	n	x	n	n	n	x
CC(C)(C)c1nc(CN2CCOCC2)cc(CN2CCOCC2)c1O	n	n	n	79	n	n
O=c1c2cn[nH]c2nc(SCc2c(F)cccc2F)n1-c1ccc(Cl)cc1	n	73	n	n	n	n
Cc1cccc(C(=O)NC(=S)Nc2ccccc2C(=O)O)c1	n	n	n	n	n	n
COC(=O)CCCCC(=O)C1C(=O)CC(C)(C)C(C(=O)OC)C1=O (centres undefined)	n	n	n	n	n	x
Cc1cc(OCC(=O)O)c2cccc(C)c2n1	n	n	n	77	n	n
O=C(NNC(=S)NC1CCCCC1)c1cccs1	n	n	n	n	n	n
Cc1c(CCOC(=O)C23CC4(C)CC(C)(CC(C)(C4)C2)C3)sc[n+]1CC(=O)c1ccccc1	n	n	33	n	n	n
O=c1cc(N2CCCCC2)c(-c2ccccc2)nn1Cc1c(Cl)cccc1Cl	n	89	n	n	n	x
SMILES	RBBP9 inh	WT yeast gro inh	NCF1 inh	14-3-3 Bad PPI	Cl transport mod	ROMK primary
CCc1ccccc1NC(=S)N(CCOC)C(C)c1ccco1 (centres undefined)	n	x	n	n	n	x
COc1cc(CNCc2ccccc2)c(Br)cc1OC1CCCC1	n	n	n	n	n	n
C/C(=N\NC(=O)CNc1cccc(C)c1)c1ccc(Br)s1	n	n	n	n	n	n
COc1cccc(-c2c(C#N)c(N)nc3c2c(=O)nc2sccn23)c1	n	n	n	n	n	n
Cn1c(SCC(=O)Nc2ccc3c(c2)oc2ccccc23)nnc1-c1ccccc1	n	n	n	72[fluorescence artefact?]	n	x
Cc1ccc(C(=O)NC(=S)NCC(=O)c2ccccc2)cc1	n	61	n	n	x	x
O=S(=O)(C/C(=C/CO)S(=O)(=O)c1ccccc1)c1ccccc1	n	n	n	n	x	-8.2
CCN1/C(=C/c2ccc3cc(C)ccc3[n+]2CC)Sc2cc(C)c(C)cc21	n	92	n	n	n	x
CC1=NN(c2ccccc2)C(=O)C1N=Nc1ccccc1 (centres undefined)	n	n	n	n	n	n
CCOc1ccc(CCNC(=O)c2cccc(C#N)c2)cc1OCC	n	n	n	n	n	n
FC(F)(F)c1nc(N2CCCC2)ncc1-c1nnnn1-c1ccc(Cl)cc1	n	59	n	n	n	x
Cc1cccc(C)c1NC(=O)COC(=O)c1ccc([N+](=O)[O-])o1	n	n	n	n	n	n
CCOc1ccc2nc(NC(=O)c3ccoc3C)sc2c1	n	79	n	n	n	x
O=C(Cc1cccs1)N1CCN=C1SCc1ccc(Br)cc1	n	n	x	n	n	n
O=C([C@H](O)c1ccccc1)N1CCC[C@H]1CO	n	n	n	n	x	n
Cc1cc(C)n(Cc2cc(C(=O)O)c3ccccc3n2)n1	n	n	n	n	n	x
COc1ccccc1-c1nnc(NC(=O)c2ccc(S(=O)(=O)N(C)Cc3ccccc3)cc2)o1	n	n	n	n	x	-3.4
Cc1cc(=O)c2cc(Br)ccc2[nH]1	n	n	n	n	x	n
O=C1CC(N2CCC(c3nc4ccccc4[nH]3)CC2)C(=O)N1Cc1ccccc1 (centres undefined)	n	n	n	n	n	n
CCN1CCN(c2cc(N3CCc4ccccc4C3)c(F)cc2[N+](=O)[O-])CC1	n	81	n	n	n	x
CCc1cc(-c2n[nH]c(C)c2Oc2ccc(C(C)C)cc2)c(O)cc1O	n	86	n	n	x	n
COCC(=O)Nc1nc2ccccc2s1	n	n	n	n	n	n
CC(C)N1CCc2c(sc(NC(=O)c3cc4cc([N+](=O)[O-])ccc4s3)c2C(N)=O)C1	n	n	n	95	n	n
CCCCOP(=O)(OCCCC)C(Nc1ccccc1)c1ccc2c(c1)OCO2 (centres undefined)	n	65	n	n	n	n
Cn1c(SCC(=O)c2cc3ccccc3o2)nnc1-c1ccccc1	n	n	n	n	-7.2	x
SMILES	RBBP9 inh	WT yeast gro inh	NCF1 inh	14-3-3 Bad PPI	Cl transport mod	ROMK primary
O=C(c1cccc(C(=O)N2CCN(c3ccccc3F)CC2)c1)N1CCN(c2ccccc2F)CC1	n	n	n	n	n	n
CC(=O)N1c2c(cc(Br)cc2S(=O)(=O)N2CCN(c3ccccn3)CC2)CC1C (centres undefined)	n	n	n	88	n	n
CN(C1=C(N2CCCCC2)C(=O)c2ccccc2C1=O)c1ccccc1	n	76	n	n	n	n
COC(=O)N/N=C/c1cc(Br)ccc1O	n	n	n	n	n	n
O=C(OCC(=O)N1CCN(C(=O)c2ccco2)CC1)c1cc(-c2ccc(Cl)c(Cl)c2Cl)nc2ccccc12	n	n	37	n	n	n
CCOC(=O)C1CCN(c2c(C(=O)c3ccccc3)cnc3ccc(Cl)cc23)CC1	n	75	n	n	n	n
